UBC9 SUMO inh – inhibitors of human SUMOylation (UBC9). inhibition, % at 35 µM. AID 2006. HTRF SUMOylation assay, SAE1/SAE2 + UBC9, in vitro. 290,000 compounds, 0.36% hits; in the data active means inhibition above about 50%, passing the limit was not always enough
UBC13 inh – inhibitors of human UBC13 polyubiquitin chain formation | P61088 | TR-FRET | inhibition, % at 20 µM | 330,000 compounds, 0.47% hits | AID 485273; in the data active means inhibition above about 45%, passing the limit was not always enough
Rin1-Abl PPI inh – blocks binding of human Rin1 to Abl; inhibition, % at 7.35 µM; TR-FRET Rin1/Abl binding, biochemical; 360,000 compounds, 0.4% hits; P00519+Q13671; AID 588664; in the data active means inhibition above about 5%, passing the limit was not always enough
PREPL inh – human PREPL enzyme inhibition; Q4J6C6; 320,000 compounds, 0.68% hits; inhibition, % at 5.96 µM; recombinant PREPL, fluorescence polarization activity-based probe; in the data active means inhibition above about 43%
ALR H2O2 inh – inhibitors of human sulfhydryl oxidase ALR; 290,000 compounds, 3.8% hits; P55789; inhibition, % (no concentration beside the values); AID 485317; purified ALR, DTT oxidation, H2O2 HRP-luminol luminescence;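 active means mean replicate inhibition above about 79%, with every replicate also reaching it, limit read from the data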
Target sequence (P55789 whole entry, looked up): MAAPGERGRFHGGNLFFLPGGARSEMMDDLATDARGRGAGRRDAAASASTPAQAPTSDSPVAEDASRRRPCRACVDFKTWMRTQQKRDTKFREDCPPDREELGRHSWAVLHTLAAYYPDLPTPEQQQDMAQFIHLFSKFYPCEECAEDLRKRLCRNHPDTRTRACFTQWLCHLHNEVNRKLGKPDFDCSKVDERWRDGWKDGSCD
RBBP9 inhibitor – blocks human serine hydrolase RBBP9; recombinant RBBP9, FP-Rh probe fluorescence polarization; inhibition, % at 7.94 µM; 220,000 compounds, 0.2% hits;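 active means inhibition above the campaign mean of all tested compounds plus 3 SD, cut at about 14% in these data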
Target sequence (O75884 whole entry, looked up): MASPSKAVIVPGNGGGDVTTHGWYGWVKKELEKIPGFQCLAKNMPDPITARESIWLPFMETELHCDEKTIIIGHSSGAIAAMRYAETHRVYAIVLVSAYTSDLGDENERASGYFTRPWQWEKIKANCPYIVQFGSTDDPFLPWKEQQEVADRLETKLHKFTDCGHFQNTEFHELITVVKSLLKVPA
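System: RBBP9 protein / Buffer or medium: Tris/NaCl buffer pH 8.0 with 0.1% Pluronic / Probe or stimulus: Serine-hydrolase probe FP-Rh, 375 nM pre-mixing / Dosing: 7.94 µM single dose, 0.794% DMSO / Times: enzyme-compound preincubation 30 min, then probe labeling 45 min, 25 °C / Technique: fluorescence polarization (mP), excitation 525 nm, emission 598 nm / Replication: singlicate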
Hits are given with their value; i = inactive; nt = not tested or not shown. The list is not random: actives were taken first. Their share in the collection is about 4.3%.

SMILES	UBC9 SUMO inh	UBC13 inh	Rin1-Abl PPI inh	PREPL inh	ALR H2O2 inh	RBBP9 inhibitor
CCc1ccccc1N1C(=O)CC(N2CCc3ccccc32)C1=O (centres undefined)	i	i	i	i	99	i
O=C(CN1CCN(c2ccc(O)cc2)CC1)N(C1CC1)C1CCS(=O)(=O)C1 (centres undefined)	nt	i	i	i	99.1	nt
Cc1ccccc1OC(C)C(=O)N1CCN(c2ccccn2)CC1 (centres undefined)	i	i	i	i	i	nt
CC(=O)Nc1cc(-c2ccc(CO)cc2)cn2c(-c3cccc(C(F)(F)F)c3)cnc12	nt	nt	i	nt	nt	nt
CCCc1cc(=O)[nH]c(SCC(=O)Nc2nc(-c3ccccc3)cs2)n1	i	i	i	i	99	i
Cc1[nH]c2ccccc2c1SCC(=O)NC1CCCCC1	i	i	i	i	80.1	i
O=C(CN1CCOc2ccccc21)NC1CCCCCCC1	nt	i	i	i	99	i
COc1ccc(-c2nc(CSCC(=O)NCC3CCCO3)c(C)o2)cc1OC (centres undefined)	i	i	i	i	98	i
O=c1c(Cl)c(NCc2ccc(F)cc2)cnn1C12CC3CC(CC(C3)C1)C2	i	i	i	i	i	i
CC1=NN2C(=N)/C(=C\c3cc(C)n(Cc4ccccc4)c3C)C(=O)N=C2S1	i	i	i	i	97	i
O=c1[nH]c(=S)[nH]c(O)c1N=Nc1ccc(-c2ccccc2)cc1[N+](=O)[O-]	nt	nt	nt	nt	nt	i
CC(=O)Nc1ccc(S(=O)(=O)Nc2nc3ccccc3nc2Nc2ccc(N)cc2)cc1	i	i	i	i	100	i
O=C(Nc1ccc(Nc2ccccc2)cc1)C(Cl)Cl	i	i	i	i	92	i
CCOC(=O)Cc1csc(NC(=O)CSc2nc(-c3ccccc3)c(C#N)c(=O)[nH]2)n1	i	i	i	i	98	i
O=C(CSC1=NCCS1)Nc1cccc(F)c1	i	i	i	i	99	i
O=c1cc(CO)oc(C(Nc2ccccn2)c2ccccc2Cl)c1O (centres undefined)	i	i	i	i	nt	i
CC(=O)Nc1c(O)c2ccccc2[nH]c1=O	i	i	i	i	i	i
Cc1nc(C)c(CC(=O)N/N=C/c2ccc(O)cc2)c(=O)[nH]1	i	i	i	i	90.1	i
O=C(NCCCN1CCN(c2ccccc2F)CC1)C1CCCN(S(=O)(=O)c2cnc[nH]2)C1 (centres undefined)	i	i	i	i	nt	i
O=C(CSc1ncnc2nc[nH]c12)c1ccccc1	i	i	i	i	i	i
Cc1cc(O)ccc1-c1ccc2nncn2c1	nt	nt	i	nt	nt	nt
Cc1ccc(-c2csc(NC(=O)c3ccc(Br)cc3)c2C(=O)O)cc1	i	i	i	i	i	nt
O=C(Nc1ccncc1)Nc1cccc(Cl)c1	i	i	i	i	i	nt
CC(=O)Oc1ccc(C(=O)c2ccccc2)c(OC(C)=O)c1	i	i	i	i	98	i
Cc1c(Cc2ccccc2)c(=O)oc2c(C)c(OC(C)C(=O)N[C@@H](Cc3ccccc3)C(=O)O)ccc12 (some centres undefined)	i	i	i	i	97	nt
SMILES	UBC9 SUMO inh	UBC13 inh	Rin1-Abl PPI inh	PREPL inh	ALR H2O2 inh	RBBP9 inhibitor
CCOC(=O)C1CCN(C(=O)CSCc2nc(-c3ccc(OCC)cc3)oc2C)CC1	i	i	i	i	99	i
Cc1cccc(OCC(=O)Nc2ccc3c(c2)C(=O)NC3=O)c1	i	i	i	i	i	nt
Nc1c(C=C2C=CC(=O)C=C2)c(=O)nc2sc(CC(=O)N3CCOCC3)nn12	i	i	i	i	98	nt
Nc1nc(Nc2ccccc2)nc2ccccc12	i	i	i	i	i	i
COC(=O)C1=C(C)N(Cc2ccccc2)C(=O)N[C@H]1c1cccc(C(F)(F)F)c1	i	i	i	i	i	nt
COc1cccc(C2/C(=C(\O)c3ccc4c(c3)OCCO4)C(=O)C(=O)N2CC2CCCO2)c1 (centres undefined)	i	i	i	nt	i	nt
O=C(CCCn1cncn1)N1CCCC(Nc2ccc(F)cc2)C1 (centres undefined)	i	i	i	nt	98.2	nt
CN(CC1CCCN(CCc2cccc(C(F)(F)F)c2)C1)C(=O)c1cc2ccccc2o1 (centres undefined)	i	i	i	nt	nt	nt
CCCCn1c(N)c(N(CC(C)C)C(=O)C2=NN(c3cc(C)ccc3C)C(=O)CC2)c(=O)[nH]c1=O	nt	i	i	i	i	nt
O=C(Nc1ccc2nc(-c3ccco3)c(-c3ccco3)nc2c1)N1CCCCCC1	58	i	nt	75	i	i
NS(=O)(=O)c1cccc(Nc2nc3ccccc3nc2NS(=O)(=O)c2ccc(Cl)cc2)c1	nt	i	i	i	nt	nt
COc1ccc2c3c(cccc13)C(=O)N(O)C2=O	i	nt	i	i	nt	i
COC(=O)c1[nH]c2ccc(C)cc2c1NC(=O)NC1CCCCC1	i	i	i	i	i	i
O=C(CSC1CC(=O)N(c2ccc(C(=O)O)cc2)C1=O)Nc1ccc(Cl)cc1 (centres undefined)	i	i	i	i	98	i
O=C(NCCCC(=O)N1CCCCC1)c1ccc(Cl)cc1	i	i	i	nt	i	nt

Screens deposited in PubChem BioAssay by several laboratories.
